pIC50, pKd: −log10 of the molar value. Active and inactive are the calls of the source. The calls are words filed in the database; no cut-off is given here.

Series [1] in a line: Solubility of the compound in water. The following applies: buffer. Type of series: physicochemical.
Series [2] concerns the target T1, Cellular tumor antigen p53 (Homo sapiens, UniProt P04637, Y220C). Briefly: Binding affinity to p53 Y220C mutant (unknown origin).
The test system of series [3] is Cellular tumor antigen p53 (Homo sapiens), P04637 [Y220C]. The series is described as follows: Binding affinity to p53 Y220C mutant (unknown origin) assessed as change in melting temperature at 250 uM.
Series [4] deals with T1, Cellular tumor antigen p53. The series is described as follows: Binding affinity to N-terminal His6-tagged p53 DNA binding domain Y220C mutant (94 to 312 residues) (unknown origin) expressed in Escherichia coli C41 by ITC.
Series [5] concerns Cellular tumor antigen p53 (Homo sapiens), P04637 [Y220C]. Briefly: Binding affinity to p53 Y220C mutant (unknown origin) assessed as change in melting temperature.
The test system of series [6] is Huh-7. The series is described as follows: Antiproliferative activity against p53 Y220C mutant knockout human HuH7 cells up to 120 uM after 72 hrs by CellTiter-Glo assay. The series is classed as functional, cell-based. For orientation: In ATP-based viability assays light output follows the ATP content of the culture.
Series [7] has as its system Cellular tumor antigen p53 (Homo sapiens), P04637 [Y220C]. Briefly: Binding affinity to p53 Y220C mutant (unknown origin) assessed as change in melting temperature at 1 mM.
Series [8] concerns Huh-7. Briefly: Antiproliferative activity against human HuH7 cells harboring p53 Y220C mutant after 72 hrs by CellTiter-Glo assay. Type of series: functional, cell-based. As to conditions: Huh-7, 72 h. The gist of the method:
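Cells were exposed to compound for 72 h and viability read by CellTiter-Fluor or CellTiter-Glo 2.0. Quadruplicate technical replicates, normalized to blank (viability = 1) and no-cell (viability = 0) controls. Confirmed in at least 2 independent biological replicates. IC50 derived from the dose-response data.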

As for `CNC(=O)c1cc(I)c(-n2cccc2)c(I)c1O`, the solubility entry in series [1] is “Insoluble”.
One may read the pKd as the negative decadic logarithm of the Kd, by convention in mol/L. A high value points to a small Kd. A word on the ΔTm: it is the shift of the melting midpoint relative to a reference. `O=C(O)c1cc(I)c(-n2cccc2)c(I)c1O`: the pKd in series [2] and in series [4] was 4.68 in each case. Further, the ΔTm in series [3] is 1.8 °C. In addition, in series [1], the solubility result is listed as “Soluble”.
Take `CN(C)CCNC(=O)c1cc(I)c(-n2cccc2)c(I)c1O`: the solubility result in series [1] is “Insoluble”.
In the case of `CCN(CC)C1CCN(Cc2cc(C#CCNc3ccccc3)cc(I)c2O)CC1`, the shift in melting temperature (ΔTm) in series [5] was determined as 4 °C.
As to `CCN(CC)c1nc2c(C(=O)OC)c(O)c(I)c(-n3cccc3)c2s1`, the solubility entry in series [1] is “Insoluble”.
Regarding `CCN(CC)c1nc2c(C(=O)O)c(O)c(I)c(-n3cccc3)c2s1`, the result in series [6] was inactive.
Turning to `O=C(O)c1cc(I)cc(I)c1O`, the negative logarithm of the Kd (pKd) in series [2] is 3.09. The ΔTm in series [7] stood at 0.6 °C. In series [1], the solubility entry was “Soluble”.
As to `COC(=O)c1cc(I)c(-n2cccc2)c(I)c1O`, in series [1], the solubility result is on record as “Insoluble”.
What is called pIC50 is the negative decadic logarithm of the IC50, by convention in mol/L. Turning to `CCCSc1cc(C(=O)O)c(O)c(I)c1-n1cccc1`, in series [8], the pIC50 was 3.82.

Source of the values: ChEMBL document CHEMBL4152234, “Aminobenzothiazole derivatives stabilize the thermolabile p53 cancer mutant Y220C and show anticancer activity in p53-Y220C cell lines” (Eur J Med Chem, 2018).
